Laboratory results taken from ChEMBL document CHEMBL5154784, “Design, Synthesis, Biological Evaluation, and Computational Studies of Novel Ureidopropanamides as Formyl Peptide Receptor 2 (FPR2) Agonists to Target the Resolution of Inflammation in Central Nervous System Disorders” (J Med Chem, 2022).

Assays:
[1] = molecular target: T1, N-formyl peptide receptor 2 (Homo sapiens, UniProt P25090); experiment: Antagonist activity at human FPR2 transfected in human HL-60 cells assessed as inhibition of WKYMVM-induced intracellular calcium mobilization preincubated for 10 mins followed by WKYMVM addition measured every 5 seconds for 240 secs by Fluo-4-AM dye based fluorescence assay; assay type: functional, cell-based
T1 sequence (P25090 whole entry): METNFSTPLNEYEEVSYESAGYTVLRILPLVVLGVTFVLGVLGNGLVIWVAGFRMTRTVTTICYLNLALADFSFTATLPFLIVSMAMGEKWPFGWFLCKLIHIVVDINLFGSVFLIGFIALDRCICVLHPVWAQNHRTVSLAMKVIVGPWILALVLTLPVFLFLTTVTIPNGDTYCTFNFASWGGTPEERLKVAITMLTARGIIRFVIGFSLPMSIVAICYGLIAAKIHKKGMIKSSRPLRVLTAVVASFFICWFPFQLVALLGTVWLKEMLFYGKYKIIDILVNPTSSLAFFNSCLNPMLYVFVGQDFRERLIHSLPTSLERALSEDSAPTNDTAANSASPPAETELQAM
How it was run: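 Fluo-4-loaded FPR2-HL60 cells pre-incubated 10 min with compound (1% DMSO final), then challenged with 5 nM WKYMVM. Maximum change over baseline taken as response. IC50 by four-parameter logistic regression of at least 5–6 point curves.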

[2] = Metabolic stability in rat liver microsomes assessed as compound remaining at 10 uM preincubated for 10 mins followed by NADPH addition and measured after 30 mins by HPLC analysis; assay type: ADME, Microsome; details: time 40 min, read-out: Stability
How it was run: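 Rat liver microsomes (1.0 mg/mL protein), compound 10 μM final in 100 mM potassium phosphate pH 7.4, pre-incubated 10 min at 37 °C, then NADPH regenerating system added. After 30 min, % parent remaining by HPLC-DAD (C18, MeOH/H2O 80:20) versus incubation without NADPH system.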

[3] = molecular target: T1, N-formyl peptide receptor 2; experiment: Agonist activity at human FPR2 transfected in human HL-60 cells assessed as increase in calcium mobilization measured every 5 seconds for 240 secs by Fluo-4-AM dye based fluorescence assay; assay type: functional, cell-based
[4] = Cytotoxicity against mouse N9 cells assessed as reduction in cell viability incubated for 48 hrs by MTT assay; assay type: toxicity, cell-based
How it was run: (§1)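 MTT 0.5 mg/mL added for 3–4 h at 37 °C, formazan dissolved in DMSO/EtOH 1:1, absorbance read at 570 and 630 nm. Mean ± SD from at least two to three experiments in triplicate.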

fMet-Leu-Phe receptor [5] = molecular target: T2, fMet-Leu-Phe receptor (Homo sapiens, UniProt P21462); experiment: Antagonist activity at human FPR1 transfected in human HL-60 cells assessed as inhibition of fMLF-induced intracellular calcium mobilization preincubated for 10 mins followed by fMLF addition and measured every 5 seconds for 240 secs by Fluo-4-AM dye based fluorescence assay; assay type: functional, cell-based
T2 sequence (P21462 whole entry): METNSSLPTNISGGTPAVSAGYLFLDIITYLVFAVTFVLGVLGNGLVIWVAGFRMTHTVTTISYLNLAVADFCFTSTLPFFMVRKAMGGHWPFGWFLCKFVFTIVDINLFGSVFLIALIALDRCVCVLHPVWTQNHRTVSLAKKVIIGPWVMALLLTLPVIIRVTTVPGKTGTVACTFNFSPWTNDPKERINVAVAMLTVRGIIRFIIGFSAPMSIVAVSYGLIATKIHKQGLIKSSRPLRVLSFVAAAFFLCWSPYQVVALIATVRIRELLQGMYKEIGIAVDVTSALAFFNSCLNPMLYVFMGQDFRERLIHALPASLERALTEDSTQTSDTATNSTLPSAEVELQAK

[6] = molecular target: T3, N-formyl peptide receptor 2 (Homo sapiens) (UniProt P25090); experiment: Agonist activity at human FPR2 transfected in HL-60 cells assessed as induction of intracellular calcium ions mobilization using WKYMVM as substrate preincubated for 10 mins followed by substrate addition and measured every 5 seconds for 240 secs by Fluo-4-AM dye based fluorescent assay relative to control; assay type: functional, cell-based; details: filed as agonist
T3 sequence (whole entry): T1 sequence (P25090 whole entry)

fMet-Leu-Phe receptor [7] = molecular target: T2, fMet-Leu-Phe receptor; experiment: Agonist activity at human FPR1 transfected in human HL-60 cells assessed as increase in calcium mobilization measured every 5 seconds for 240 secs by Fluo-4-AM dye based fluorescence assay; assay type: functional, cell-based
[8] = Cytotoxicity against mouse N9 cells assessed as reduction in cell viability by measuring LDH release at 0.5 to 5 uM incubated for 24 hrs by LDH assay; assay type: toxicity, cell-based; details: n9, 24 h, dose 0.5-5 µM
How it was run: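 N9 cells (2 × 10^4/well) given compound at 0.5 or 5 μM, alone or with LPS (E. coli O111:B4, 100 ng/mL) added 30 min later, for 24 h at 37 °C. Released LDH measured in supernatant (30 min, room temperature, 490/630 nm). Expressed as % of untreated cells, mean ± SEM, at least three experiments in triplicate.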

[9] = Cytotoxicity against mouse N9 cells assessed as reduction in cell viability at 1 to 100 uM incubated for 48 hrs by MTT assay relative to control; assay type: toxicity, cell-based; details: n9, 48 h, dose 1-100 µM; how it was run: as §1
[10] = Neurotoxicity against Sprague-Dawley rat primary microglial cells assessed as reduction in cell viability by measuring LDH release at 0.1 uM incubated for 24 hrs by LDH assay; assay type: toxicity, cell-based; details: microglia
How it was run: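 Sprague–Dawley rat neonatal cortical microglia (>95% Iba-1+), switched to 1% FBS medium 1 h before treatment. Compound 0.1 μM for 1 h, then LPS 100 ng/mL for 24 h; WRW4 10 μM given 30 min before in some sets, 0.1% vehicle. Supernatant LDH read at 540 nm, % of vehicle controls, mean ± SEM.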

[11] = Antiinflammatory activity against Sprague-Dawley rat primary microglial cells assessed as reduction in IL-1beta expression at 0.1 uM incubated for 1 hr by ELISA method (reference value: 100 +/- 13 %); assay type: functional, Microglia; set-up: scale not given: the % may be the effect or the level left
Microglia = experiment: Anti-inflammatory activity against Sprague-Dawley rat primary microglial cells assessed as reduction in IL-10 expression at 0.1 uM incubated for 1 hr by ELISA method (reference value: 100 +/- 3.9 %); assay type: functional; set-up: scale not given: the % may be the effect or the level left
[12] = Antiinflammatory activity against Sprague-Dawley rat primary microglial cells assessed as reduction in IL-6 expression at 0.1 uM incubated for 1 hr by ELISA method (reference value: 100 +/- 2.16 %); assay type: functional, Microglia; set-up: scale not given: the % may be the effect or the level left
[13] = Antiinflammatory activity against Sprague-Dawley rat primary microglial cells assessed as reduction in TNF-alpha expression at 0.1 uM incubated for 1 hr by ELISA method (reference value: 100 +/- […]); assay type: functional, Microglia; set-up: scale not given: the % may be the effect or the level left

| Compound | IC50 [1] [µM] | remaining at 0.5 h, 10 µM [2] [%] | EC50 [3] [µM] | Efficacy [6] [%] | EC50 (fMet-Leu-Phe receptor [7]) [µM] | EC50 at 48 h [4] [µM] | further results |
| --- | --- | --- | --- | --- | --- | --- | --- |
| CC1(C)CN(C(=O)[C@H](Cc2ccc(C#N)cc2)NC(=O)Nc2ccc(F)cc2)Cc2cc(F)ccc21 | 0.6 | 34 | 1.6 | – | – | – | – |
| N#Cc1ccc(C[C@@H](NC(=O)Nc2ccc(F)cc2)C(=O)N2CCc3ccccc32)cc1 | 3.9 | 14 | 5.6 | – | – | – | – |
| N#Cc1ccc(C[C@H](NC(=O)Nc2ccc(F)cc2)C(=O)NCC2(c3ccc(F)c(Cl)c3)CC2)cc1 | – | – | – | – | – | 3.26 | Activity [8]: Non-Toxic |
| N#Cc1ccc(C[C@H](NC(=O)Nc2ccc(F)cc2)C(=O)NC2CCCCNC2=O)cc1 (some centres not stated) | 0.35 | 85 | 0.17 | 105 | 0.78 | > 100 | Activity [9]: 53%; IC50 (fMet-Leu-Phe receptor [5]): 3.5 µM; Activity [8]: Non-Toxic |
| N#Cc1ccc(C[C@H](NC(=O)Nc2ccc(F)cc2)C(=O)N2CCc3ccccc32)cc1 | 0.01 | 22 | 0.026 | – | – | – | Activity [10]: Non-Toxic; Activity [8]: Non-Toxic |
| N#Cc1ccc(C[C@H](NC(=O)Nc2ccc(F)cc2)C(=O)N2CCc3cccnc32)cc1 | 0.14 | 14 | 0.16 | – | – | – | – |
| N#Cc1ccc(C[C@@H](NC(=O)Nc2ccc(F)cc2)C(=O)N2CCc3ccc(F)cc32)cc1 | – | 28 | – | – | – | – | Activity [8]: Toxic |
| N#Cc1ccc(C[C@@H](NC(=O)Nc2ccc(F)cc2)C(=O)N2Cc3ccc(F)cc3C2)cc1 | – | 72 | 7.2 | 45 | 5.6 | 9.44 | – |
| H-WRWWWW-NH2 | – | – | – | – | – | – | Activity [11]: 103%; Activity (Microglia): 103%; Activity [12]: 108%; Activity [13]: 121% |
| N#Cc1ccc(C[C@@H](NC(=O)Nc2ccc(F)cc2)C(=O)N2CCc3cccnc32)cc1 | 1.2 | 10 | 1.1 | – | – | – | – |
| N#Cc1ccc(C[C@H](NC(=O)Nc2ccc(F)cc2)C(=O)N2CCc3cc(F)ccc32)cc1 | 0.21 | 19 | 0.16 | 110 | 4.8 | 29.4 | Activity [8]: Non-Toxic |
| CC1(C)CN(C(=O)[C@@H](Cc2ccc(C#N)cc2)NC(=O)Nc2ccc(F)cc2)c2ccccc21 | 16.4 | 65 | 6.9 | – | – | – | – |
| N#Cc1ccc(C[C@H](NC(=O)Nc2ccc(F)cc2)C(=O)N2Cc3ccc(F)cc3C2)cc1 | 4.4 | – | 1.7 | 70 | 3.3 | 18.2 | – |
| CC1(C)CN(C(=O)[C@H](Cc2ccc(C#N)cc2)NC(=O)Nc2ccc(F)cc2)c2ccccc21 | 2.7 | – | 2.3 | – | – | – | – |
| N#Cc1ccc(C[C@@H](NC(=O)Nc2ccc(F)cc2)C(=O)N2CCc3cc(F)ccc32)cc1 | 3.4 | – | 0.41 | 90 | 1.8 | 23.8 | – |

Now from value to compound, other results behind:

| IC50 [1] [µM] | remaining at 0.5 h, 10 µM [2] [%] | EC50 [3] [µM] | Efficacy [6] [%] | EC50 (fMet-Leu-Phe receptor [7]) [µM] | Compound | EC50 at 48 h [4] [µM] | further results |
| --- | --- | --- | --- | --- | --- | --- | --- |
| 0.012 | 7 | 0.25 | 175 | 0.44 | N#Cc1ccc(C[C@@H](NC(=O)Nc2ccc(F)cc2)C(=O)N2CCCc3ccccc32)cc1 | 13.7 | IC50 (fMet-Leu-Phe receptor [5]): 17.4 µM |
| 30.1 | 67 | 19.5 | 80 | – | N#Cc1ccc(C[C@H](NC(=O)Nc2ccc(F)cc2)C(=O)N2CCC(F)(F)CC2)cc1 | > 100 | Activity [9]: 9% |
| – | 62 | – | – | – | N#Cc1ccc(C[C@@H](NC(=O)Nc2ccc(F)cc2)C(=O)N2CCC(F)(F)CC2)cc1 | > 100 | Activity [9]: 40% |
| 0.013 | 10 | 0.27 | 120 | 1.2 | N#Cc1ccc(C[C@H](NC(=O)Nc2ccc(F)cc2)C(=O)N2CCCc3ccccc32)cc1 | 14.7 | IC50 (fMet-Leu-Phe receptor [5]): 24.2 µM; Activity [8]: Toxic |
| 0.03 | 6 | 0.24 | – | – | N#Cc1ccc(C[C@H](NC(=O)Nc2ccc(F)cc2)C(=O)N2CCc3ccccc3C2)cc1 | – | Activity [8]: Non-Toxic |
| 0.24 | 14 | 0.62 | – | – | N#Cc1ccc(C[C@@H](NC(=O)Nc2ccc(F)cc2)C(=O)N2CCc3ccc(F)cc3C2)cc1 | – | – |
| 16.5 | 61 | 5.2 | 105 | 26.4 | N#Cc1ccc(C[C@@H](NC(=O)Nc2ccc(F)cc2)C(=O)N2CCCC2)cc1 | > 100 | Activity [9]: 59%; IC50 (fMet-Leu-Phe receptor [5]): 43.9 µM |
| – | 15 | 19.3 | – | – | N#Cc1ccc(C[C@@H](NC(=O)Nc2ccc(F)cc2)C(=O)N2Cc3ccccc3C2)cc1 | – | – |
| 4.4 | 31 | 0.34 | – | – | N#Cc1ccc(C[C@H](NC(=O)Nc2ccc(F)cc2)C(=O)N2Cc3ccccc3C2)cc1 | – | Activity [8]: Non-Toxic |
| 3.5 | 4 | 1.3 | – | – | N#Cc1ccc(C[C@@H](NC(=O)Nc2ccc(F)cc2)C(=O)N2CCc3ccccc3C2)cc1 | – | – |
| 6.4 | – | 3.1 | 100 | 15.3 | N#Cc1ccc(C[C@H](NC(=O)Nc2ccc(F)cc2)C(=O)N2CCCC2)cc1 | > 100 | Activity [9]: 55%; IC50 (fMet-Leu-Phe receptor [5]): 33.8 µM |
| 49.3 | 25 | 13.4 | – | – | N#Cc1ccc(C[C@@H](NC(=O)Nc2ccc(F)cc2)C(=O)N2CCCCC2)cc1 | – | – |
| 12 | – | 0.98 | – | – | N#Cc1ccc(C[C@H](NC(=O)Nc2ccc(F)cc2)C(=O)N2CCCCC2)cc1 | – | – |
| 3.8 | 78 | 1 | 140 | 4.2 | N#Cc1ccc(C[C@@H](NC(=O)Nc2ccc(F)cc2)C(=O)NC2CCCCNC2=O)cc1 (some centres not stated) | > 100 | Activity [9]: 36%; IC50 (fMet-Leu-Phe receptor [5]): 40.4 µM |
| 0.26 | 8 | 0.45 | – | – | N#Cc1ccc(C[C@H](NC(=O)Nc2ccc(F)cc2)C(=O)N2CCc3ccc(F)cc3C2)cc1 | – | – |
